From ChEMBL document CHEMBL4825663 (J Med Chem, 2021)
pIC50: −log10 of the molar value.

Legend:
[1] = Cmax in human at 900 mg, po administered as single dose; type: ADME, organism-based; set-up: route oral, dose 900 mg; conditions: in vivo
[2] = target: T1, ATP-dependent translocase ABCB1 (Homo sapiens, UniProt P08183); test: Inhibition of paclitaxel stimulated- P-gp ATPase activity (unknown origin)
[3] = Drug distribution in Sprague-Dawley rat spinal cord; type: ADME, tissue-based; conditions: in vivo
[4] = target: T2, Cytochrome P450 1A2 (Homo sapiens, UniProt P05177); test: Drug metabolism assessed as human CYP1A2-mediated metabolism; type: ADME; conditions: recombinant enzyme
T2 sequence (P05177 whole entry): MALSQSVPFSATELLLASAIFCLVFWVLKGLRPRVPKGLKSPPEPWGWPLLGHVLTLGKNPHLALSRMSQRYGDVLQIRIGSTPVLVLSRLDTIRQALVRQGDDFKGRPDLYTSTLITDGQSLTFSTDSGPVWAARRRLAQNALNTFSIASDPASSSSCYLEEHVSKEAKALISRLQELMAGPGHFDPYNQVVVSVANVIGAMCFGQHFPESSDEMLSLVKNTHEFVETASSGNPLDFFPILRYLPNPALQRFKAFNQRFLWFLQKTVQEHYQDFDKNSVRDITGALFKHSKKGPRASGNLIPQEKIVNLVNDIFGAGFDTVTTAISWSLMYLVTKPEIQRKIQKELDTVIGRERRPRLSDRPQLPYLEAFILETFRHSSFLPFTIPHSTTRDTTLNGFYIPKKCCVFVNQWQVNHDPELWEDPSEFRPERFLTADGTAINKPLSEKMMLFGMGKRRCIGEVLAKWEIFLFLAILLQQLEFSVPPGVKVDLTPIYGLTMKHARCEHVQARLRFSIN

[5] = Toxicity in Sprague-Dawley rat assessed as enlargement of mesenteric lymph nodes at >= 50 mg/kg, po and measured after 4 to 13 weeks; type: organism-based, Mesenteric lymph node; conditions: in vivo, time 4-13 weeks
[6] = target: T1, ATP-dependent translocase ABCB1; test: Inhibition of P-gp in human Caco-2 cells assessed as reduction in paclitaxel efflux pre-incubated for 30 mins and measured after 120 mins by LC-MS/MS analysis; type: cell-based
Outline: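 Bidirectional paclitaxel transport across Caco-2 monolayers with coadministered inhibitor. Apparent permeability was measured apical-to-basal (absorption) and basal-to-apical (efflux). IC50 was derived from these permeability data.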

[7] = target: T3, Multidrug and toxin extrusion protein 1 (Homo sapiens, UniProt Q96FL8); test: Inhibition of human MATE1 assessed as reduction in intracellular probe substrate accumulation upto 100 uM by microplate scintillation counter analysis relative to control; type: cell-based
T3 sequence (Q96FL8 whole entry): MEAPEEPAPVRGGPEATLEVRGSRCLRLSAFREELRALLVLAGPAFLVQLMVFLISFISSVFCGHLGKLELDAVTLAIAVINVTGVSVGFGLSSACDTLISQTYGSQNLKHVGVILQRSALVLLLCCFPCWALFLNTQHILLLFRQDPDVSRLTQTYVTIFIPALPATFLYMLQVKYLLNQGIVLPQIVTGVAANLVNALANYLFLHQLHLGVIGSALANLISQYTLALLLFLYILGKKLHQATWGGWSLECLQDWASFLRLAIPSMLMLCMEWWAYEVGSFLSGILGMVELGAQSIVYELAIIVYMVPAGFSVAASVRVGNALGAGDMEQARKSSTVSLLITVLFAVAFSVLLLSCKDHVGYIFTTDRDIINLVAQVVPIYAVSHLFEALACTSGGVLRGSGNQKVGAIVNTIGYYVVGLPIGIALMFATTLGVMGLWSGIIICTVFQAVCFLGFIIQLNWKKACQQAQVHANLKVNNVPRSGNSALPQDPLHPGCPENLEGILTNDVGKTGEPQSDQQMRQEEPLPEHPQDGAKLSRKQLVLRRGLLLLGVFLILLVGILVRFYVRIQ
Outline: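 Cellular uptake-inhibition assays used Chinese hamster ovary, HEK293 or MDCKII cells stably expressing the respective human SLC transporter, run alongside the corresponding control cells. Inhibitor was tested at concentrations up to 100 μM.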

[8] = Half life in Sprague-Dawley rat at 6 mg/kg, iv measured upto 24 hrs by LC-MS/MS analysis; conditions: in vivo
[9] = Drug absorption in fed Beagle dog plasma at 6 mg/kg, po measured upto 24 hrs in presence of 3 mg/kg encequidar by LC-MS/MS analysis; type: ADME, organism-based, Canis lupus familiaris; conditions: in vivo
[10] = test system: NCI-H460; test: Antitumor activity against human NCI-H460 cells xenografted in athymic nude mouse assessed as median tumor growth delay at 24 mg/kg, iv administered every other day for 4 doses and monitored for 48 days; type: functional; conditions: time 48 day
Outline: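 Female athymic NCr-nu mice carried subcutaneous NCI-H460 xenografts. […] Tumor weights and body weights were followed for 48 days after implantation. Read-out was median tumor growth delay.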

[11] = in vivo; conditions: Sprague-Dawley, rat, po, 20 mg/kg
[12] = AUClast in Sprague-Dawley rat at 6 mg/kg, iv measured upto 24 hrs by LC-MS/MS analysis; type: ADME, organism-based; set-up: route intravenous, dose 6 mg/kg, time <=24; conditions: in vivo
[13] = Drug accumulation in Sprague-Dawley rat plasma at 20 mg/kg, po administered once per week for 4 weeks in presence of 10 mg/kg encequidar by LC-MS/MS analysis; type: ADME, organism-based; conditions: in vivo, 672 h
[14] = Ratio of drug concentration in BALB/c mouse liver to plasma at 20 mg/kg, po measured upto 24 hrs in presence of 10 mg/kg encequidar by LC-MS/MS analysis; type: ADME, organism-based
[15] = Oral bioavailability in Sprague-Dawley rat at 20 mg/kg measured upto 24 hrs in presence of 10 mg/kg encequidar by LC-MS/MS analysis; type: ADME, organism-based; conditions: in vivo
[16] = Neurotoxicity in Sprague-Dawley rat assessed as reduction in nociceptive threshold at 6 mg/kg, iv measured after day 5, 7, 11 and 14; type: toxicity, organism-based; conditions: in vivo
Outline: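 Healthy rats received IV paclitaxel (Taxol) at 0 (vehicle), 3 or 6 mg/kg, four times at 2-day intervals (cumulative 12 or 24 mg/kg), n = 5/group. Paw pressure threshold (mmHg to elicit response, back paws) was measured by Randall–Selitto test. Data were analysed by one-way ANOVA, then Dunnett's test versus control.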

[17] = test system: NCI-H460; test: Antitumor activity against human NCI-H460 cells xenografted in athymic nude mouse assessed as median tumor growth delay at 50 mg/kg, po administered every other day for 4 doses in presence of 20 mg/kg encequidar and monitored for 48 days; type: functional; conditions: time 48 day
Outline: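 Female athymic NCr-nu mice bearing subcutaneous NCI-H460 human lung tumor xenografts. Paclitaxel (30, 40 or 50 mg/kg) and the P-gp inhibitor (12, 16 or 20 mg/kg; ratio 2.5:1) given together as one oral gavage solution every other day for four doses. IV paclitaxel (18 and 24 mg/kg) on the same schedule for comparison. Tumor weights and body weights followed for 48 days after implantation. Read-out: median tumor growth delay.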

[18] = Ratio of drug concentration in BALB/c mouse large intestine to plasma at 20 mg/kg, po measured upto 24 hrs in presence of 10 mg/kg encequidar by LC-MS/MS analysis; type: ADME, organism-based
[19] = Tmax in Sprague-Dawley rat at 20 mg/kg, po measured upto 24 hrs in presence of 10 mg/kg encequidar by LC-MS/MS analysis; type: ADME, organism-based; conditions: in vivo

T1 sequence (P08183 whole entry): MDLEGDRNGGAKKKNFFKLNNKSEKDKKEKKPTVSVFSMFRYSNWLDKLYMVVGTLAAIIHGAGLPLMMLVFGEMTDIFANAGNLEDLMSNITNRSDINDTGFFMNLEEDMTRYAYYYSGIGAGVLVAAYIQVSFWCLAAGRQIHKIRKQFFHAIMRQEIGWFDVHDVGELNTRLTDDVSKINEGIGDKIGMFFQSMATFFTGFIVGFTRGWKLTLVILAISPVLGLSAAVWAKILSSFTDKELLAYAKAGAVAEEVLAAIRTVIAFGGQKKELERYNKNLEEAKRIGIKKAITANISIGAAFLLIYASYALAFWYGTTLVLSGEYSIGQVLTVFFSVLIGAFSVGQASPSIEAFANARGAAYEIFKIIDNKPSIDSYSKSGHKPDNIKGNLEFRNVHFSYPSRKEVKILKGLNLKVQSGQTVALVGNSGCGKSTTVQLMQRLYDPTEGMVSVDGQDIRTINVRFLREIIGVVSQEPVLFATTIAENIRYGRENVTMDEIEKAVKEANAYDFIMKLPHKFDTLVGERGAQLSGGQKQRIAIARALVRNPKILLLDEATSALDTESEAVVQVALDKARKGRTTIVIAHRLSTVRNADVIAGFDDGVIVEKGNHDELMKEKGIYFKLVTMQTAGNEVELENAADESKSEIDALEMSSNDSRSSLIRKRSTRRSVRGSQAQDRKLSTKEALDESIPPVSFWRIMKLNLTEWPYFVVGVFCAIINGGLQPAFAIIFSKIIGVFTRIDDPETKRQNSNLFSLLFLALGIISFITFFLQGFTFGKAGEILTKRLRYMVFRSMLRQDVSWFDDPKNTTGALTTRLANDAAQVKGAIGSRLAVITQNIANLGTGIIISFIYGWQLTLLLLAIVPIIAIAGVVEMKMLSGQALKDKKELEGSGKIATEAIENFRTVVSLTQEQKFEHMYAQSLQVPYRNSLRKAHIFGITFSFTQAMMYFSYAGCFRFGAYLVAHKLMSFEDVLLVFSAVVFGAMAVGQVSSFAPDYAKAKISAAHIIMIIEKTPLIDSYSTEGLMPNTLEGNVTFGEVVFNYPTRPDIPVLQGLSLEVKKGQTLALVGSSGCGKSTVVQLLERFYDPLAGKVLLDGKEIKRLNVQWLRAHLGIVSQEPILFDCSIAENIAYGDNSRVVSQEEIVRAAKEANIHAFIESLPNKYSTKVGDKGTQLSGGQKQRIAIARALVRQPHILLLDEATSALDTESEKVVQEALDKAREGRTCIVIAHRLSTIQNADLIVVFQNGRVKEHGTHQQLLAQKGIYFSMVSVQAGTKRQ

Row | Cmax [1] | pIC50 [2] | Drug uptake [3] | Drug metabolism [4] | pIC50 [6] | SMILES | Activity [5] | inhibition (INH) [7] | half-life at 24 h [8] | Drug absorption [9] | Time [10] | half-life at 24 h [11] | AUC(0-t) at 24 h [12] | Drug uptake [13] | Kp at 24 h [14] | bioavailability [15] | Activity [16] | Time [17] | Kp at 24 h [18] | Tmax [19]
1 | 6.6 ng/mL | 9.22 | Not Active | Metabolite_Notdetected | 7.28 | COc1cc2c(cc1OC)CN(CCc1ccc(-n3nnc(-c4cc(OC)c(OC)cc4NC(=O)c4cc(=O)c5ccccc5o4)n3)cc1)CC2 | Toxic | < 50% | – | – | – | – | – | – | – | – | – | – | – | –
2 | – | – | – | – | – | CC(=O)O[C@H]1C(=O)[C@@]2(C)[C@H]([C@H](OC(=O)c3ccccc3)[C@]3(O)C[C@H](OC(=O)[C@H](O)[C@@H](NC(=O)c4ccccc4)c4ccccc4)C(C)=C1C3(C)C)[C@]1(OC(C)=O)CO[C@@H]1C[C@@H]2O [PACLITAXEL] | – | – | 7.7 h | Not Active | 16.3 days | 6.8 h | 2730 ng·h/mL | Not Active | > 1 | 41.3% | Toxic | 12.7 days | > 1 | 1 h
